For one assay, the system named is RPMI 8402. As to the kind of experiment: Cytotoxicity against human lymphoblast cell line RPMI 8402. Format: functional, cell-based. The method, boiled down: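 RPMI 8402 human lymphoblasts grown in suspension at 37 °C, 5% CO2, in RPMI with 10% heat-inactivated FBS, 2 mM L-glutamine, penicillin and streptomycin. Seeded at 2000 cells/well and exposed to drug continuously for 4 days. Viability read by MTT tetrazolium microtiter assay, giving IC50. Highest dose tested 25 µM.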

The test system of assay [1] is DNA topoisomerase 1 (Bos taurus). As to the kind of experiment: Effective concentration against Topoisomerase-I (purified from calf thymus gland) mediated DNA cleavage relative to Hoechst 33342.

The text below walks through data of ChEMBL document CHEMBL1129500, “Substituted 2,5'-Bi-1H-benzimidazoles: topoisomerase I inhibition and cytotoxicity” (J Med Chem, 1996).

In turn, `N#Cc1ccc2[nH]c(-c3ccc4[nH]c(-c5ccc6ccccc6c5)nc4c3)nc2c1` gave an IC50 in the assay with RPMI 8402 of 130 nM. In addition, the REC in assay [1] came to 10.

With `Cc1ccc(-c2nc3cc(-c4nc5cc(C#N)ccc5[nH]4)ccc3[nH]2)cc1`, in the assay with RPMI 8402, the IC50 is 570 nM. In assay [1], this molecule had an REC of 1.

Molecule `NC(=O)c1ccc2[nH]c(-c3ccc4[nH]c(-c5cccc6ccccc56)nc4c3)nc2c1` registered an IC50 with RPMI 8402 of 3700 nM. This molecule also showed an REC in assay [1] of 20.

`CN1CCN(c2ccc3[nH]c(-c4ccc5[nH]c(-c6ccccc6)nc5c4)nc3c2)CC1` came in with a half-inhibitory concentration (IC50) in the assay on RPMI 8402 of 490 nM. In addition, the REC in assay [1] was 1.

`N#Cc1ccc2[nH]c(-c3ccc4[nH]c(-c5ccccc5)nc4c3)nc2c1`: the IC50 with RPMI 8402 was above 25000 nM. This molecule also registered an REC in assay [1] above 100.

In the assay on RPMI 8402, `Cc1cccc(-c2nc3cc(-c4nc5cc(N6CCN(C)CC6)ccc5[nH]4)ccc3[nH]2)c1` yielded an IC50 of 360 nM. This molecule had an REC in assay [1] of 1.

`Cc1ccccc1-c1nc2cc(-c3nc4cc(C#N)ccc4[nH]3)ccc2[nH]1`: 1200 nM corresponded to half-maximal inhibition with RPMI 8402 (IC50). The molecule further displayed an REC in assay [1] above 100.

Consider `Cc1ccc(-c2nc3cc(-c4nc5cc(C(N)=O)ccc5[nH]4)ccc3[nH]2)cc1`, for which the IC50 with RPMI 8402 was above 25000 nM. The REC in assay [1] came out at 10.

The molecule `N#Cc1ccc2[nH]c(-c3ccc4[nH]c(-c5cccc6ccccc56)nc4c3)nc2c1` returned an IC50 in the assay on RPMI 8402 of 650 nM. The same molecule returned an REC in assay [1] of 10.

Turning to `Cc1ccccc1-c1nc2cc(-c3nc4cc(C(N)=O)ccc4[nH]3)ccc2[nH]1`, inhibition in the assay with RPMI 8402 was half-maximal at 8200 nM (IC50). The same molecule showed an REC in assay [1] of 100.

In the assay on RPMI 8402, `CN1CCN(c2ccc3[nH]c(-c4ccc5[nH]c(-c6ccc7ccccc7c6)nc5c4)nc3c2)CC1` had an IC50 of 110 nM. In addition, the REC in assay [1] came out at 10.

In the assay with RPMI 8402, `Cc1cccc(-c2nc3cc(-c4nc5cc(C(N)=O)ccc5[nH]4)ccc3[nH]2)c1` registered an IC50 of 8200 nM. In assay [1], the REC came to 100.

As for `CN1CCN(c2ccc3[nH]c(-c4ccc5[nH]c(-c6cccc7ccccc67)nc5c4)nc3c2)CC1`, the concentration for half-maximal inhibition (IC50) in the assay on RPMI 8402 was 330 nM. Moreover, in assay [1], the REC was found to be 20.

`NC(=O)c1ccc2[nH]c(-c3ccc4[nH]c(-c5ccccc5)nc4c3)nc2c1` yielded an IC50 in the assay on RPMI 8402 above 25000 nM. The REC in assay [1] came to 10.

For the molecule `Cc1ccc(-c2nc3cc(-c4nc5cc(N6CCN(C)CC6)ccc5[nH]4)ccc3[nH]2)cc1`, the IC50 with RPMI 8402 was 830 nM. In assay [1], this molecule returned an REC of 1.

In turn, `Cc1ccccc1-c1nc2cc(-c3nc4cc(N5CCN(C)CC5)ccc4[nH]3)ccc2[nH]1` yielded an IC50 in the assay on RPMI 8402 of 590 nM. This molecule also had an REC in assay [1] of 10.

In turn, `NC(=O)c1ccc2[nH]c(-c3ccc4[nH]c(-c5ccc6ccccc6c5)nc4c3)nc2c1` showed an IC50 with RPMI 8402 of 740 nM. Besides, the REC in assay [1] amounted to 100.

Take `Cc1cccc(-c2nc3cc(-c4nc5cc(C#N)ccc5[nH]4)ccc3[nH]2)c1`: in the assay on RPMI 8402, the IC50 worked out at 860 nM. Further, in assay [1], the REC came out at 100.

Broadly, the IC50 is the concentration that gives 50% inhibition. A lower IC50 goes with greater potency.
